# Data from ChEMBL document CHEMBL1151475, “Thiopurine drugs azathioprine and 6-mercaptopurine inhibit Mycobacterium paratuberculosis growth in vitro” (2008).
# Legend:
# Format in all cases: functional
# [1] = tested on: Mycobacterium avium subsp. paratuberculosis; experiment: Antituberculosis activity against Mycobacterium paratuberculosis ATCC 19698 isolated from bovine assessed as lowest drug level producing inhibition at 10^6 CFU of inoculum by MGIT 960 susceptibility test
# Procedure, shortened: (§1)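 M. paratuberculosis ATCC 19698 at 10^6 CFU per MGIT ParaTB tube in duplicate, drugs at final 1.0–64.0 μg/ml, 37°C in MGIT 960. Inhibition is the lowest concentration whose time to detection exceeds the 1:100 diluted-inoculum solvent control. No detectable growth means the tube never signals positive through 56 days.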
# [2] = tested on: Mycobacterium avium subsp. paratuberculosis; experiment: Antituberculosis activity against Mycobacterium paratuberculosis ATCC 19698 isolated from bovine assessed as lowest drug level producing inhibition at 10^6 CFU of inoculum by agar counting method
# Procedure, shortened: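 ATCC 19698 at 10^6 CFU was exposed to drug (1.0–64.0 μg/ml) in MGIT ParaTB medium at 37°C. Aliquots taken at 3 and 5 days were centrifuged, resuspended in PBS and declumped with glass beads. Serial dilutions were plated in quadruplicate on 7H10/OADC/mycobactin J and counted after 8 weeks. Inhibition is the lowest concentration giving a 2 log10 (99%) CFU reduction.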
# [3] = tested on: Mycobacterium avium subsp. paratuberculosis; experiment: Antituberculosis activity against Mycobacterium paratuberculosis ATCC 19698 isolated from bovine assessed as minimum drug level resulting in no detectable growth at 10^6 CFU of inoculum after 56 days by MGIT 960 susceptibility test; procedure, shortened: as §1
smiles,measurement,setting,value
CCn1cc(C(=O)O)c(=O)c2ccc(C)nc21 [NALIDIXIC ACID],Activity,[1],>64 µg/mL
same,Activity,[2],>64 µg/mL
same,Activity,[3],>64 µg/mL
CO[C@H]1/C=C/O[C@@]2(C)Oc3c(C)c(O)c4c(O)c(c(/C=N/N5CCN(C)CC5)c(O)c4c3C2=O)NC(=O)/C(C)=C\C=C\[C@H](C)[C@H](O)[C@@H](C)[C@@H](O)[C@@H](C)[C@H](OC(C)=O)[C@@H]1C [RIFAMPIN],Activity,[1],2 µg/mL
same,Activity,[2],2 µg/mL
same,Activity,[3],>64 µg/mL
Nc1ccc(S(=O)(=O)Nc2ccccn2)cc1 [SULFAPYRIDINE],Activity,[1],>64 µg/mL
same,Activity,[2],>64 µg/mL
same,Activity,[3],>64 µg/mL
O=C(O)c1cc(/N=N/c2ccc(S(=O)(=O)Nc3ccccn3)cc2)ccc1O [SULFASALAZINE],Activity,[1],>64 µg/mL
same,Activity,[2],>64 µg/mL
same,Activity,[3],>64 µg/mL
